Results taken from ChEMBL document CHEMBL2385031, “Design, synthesis, and initial evaluation of a high affinity positron emission tomography probe for imaging matrix metalloproteinases 2 and 9” (J Med Chem, 2013).

Experiments:
[1] = biological target: Matrix metalloproteinase-9 (Homo sapiens, UniProt P14780); assay: Inhibition of human full length MMP9 using Mca-Pro-Leu-Gly-Leu-Dpa(Dnp)-Ala-Arg-NH2 as substrate measured up to 120 mins by fluorescence assay
How it was run: (§1)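 Recombinant full-length human enzyme activated with APMA, used at 0.1 nM final in 50 mM Tris/HCl pH 7.5, 10 mM CaCl2, 150 mM NaCl, 0.05% Brij-35. Inhibitor added from DMSO (e.g., 1 nM to 30 μM). Activity read as initial slope of fluorescence rise from cleavage of an internally quenched fluorogenic substrate; IC50 derived.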

[2] = biological target: T1, Interstitial collagenase (Homo sapiens, UniProt P03956); assay: Inhibition of MMP1 (unknown origin)
T1 sequence (P03956 whole entry): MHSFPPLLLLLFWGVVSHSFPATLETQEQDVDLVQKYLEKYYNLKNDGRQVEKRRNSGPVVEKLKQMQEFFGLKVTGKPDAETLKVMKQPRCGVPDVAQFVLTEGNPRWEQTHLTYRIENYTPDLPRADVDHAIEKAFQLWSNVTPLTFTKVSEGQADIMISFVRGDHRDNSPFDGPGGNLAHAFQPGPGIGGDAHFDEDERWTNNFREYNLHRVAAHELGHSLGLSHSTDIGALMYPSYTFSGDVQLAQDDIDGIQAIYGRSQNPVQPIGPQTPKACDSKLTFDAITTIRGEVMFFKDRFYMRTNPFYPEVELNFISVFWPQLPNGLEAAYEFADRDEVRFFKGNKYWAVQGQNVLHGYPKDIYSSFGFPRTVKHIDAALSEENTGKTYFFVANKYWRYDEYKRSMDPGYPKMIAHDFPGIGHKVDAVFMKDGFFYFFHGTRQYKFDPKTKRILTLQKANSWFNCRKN

[3] = biological target: 72 kDa type IV collagenase (Homo sapiens, UniProt P08253); assay: Inhibition of human full length MMP2 using Mca-Pro-Leu-Gly-Leu-Dpa(Dnp)-Ala-Arg-NH2 as substrate measured up to 120 mins by fluorescence assay; how it was run: as §1
Chain of 72 kDa type IV collagenase (P08253 whole entry): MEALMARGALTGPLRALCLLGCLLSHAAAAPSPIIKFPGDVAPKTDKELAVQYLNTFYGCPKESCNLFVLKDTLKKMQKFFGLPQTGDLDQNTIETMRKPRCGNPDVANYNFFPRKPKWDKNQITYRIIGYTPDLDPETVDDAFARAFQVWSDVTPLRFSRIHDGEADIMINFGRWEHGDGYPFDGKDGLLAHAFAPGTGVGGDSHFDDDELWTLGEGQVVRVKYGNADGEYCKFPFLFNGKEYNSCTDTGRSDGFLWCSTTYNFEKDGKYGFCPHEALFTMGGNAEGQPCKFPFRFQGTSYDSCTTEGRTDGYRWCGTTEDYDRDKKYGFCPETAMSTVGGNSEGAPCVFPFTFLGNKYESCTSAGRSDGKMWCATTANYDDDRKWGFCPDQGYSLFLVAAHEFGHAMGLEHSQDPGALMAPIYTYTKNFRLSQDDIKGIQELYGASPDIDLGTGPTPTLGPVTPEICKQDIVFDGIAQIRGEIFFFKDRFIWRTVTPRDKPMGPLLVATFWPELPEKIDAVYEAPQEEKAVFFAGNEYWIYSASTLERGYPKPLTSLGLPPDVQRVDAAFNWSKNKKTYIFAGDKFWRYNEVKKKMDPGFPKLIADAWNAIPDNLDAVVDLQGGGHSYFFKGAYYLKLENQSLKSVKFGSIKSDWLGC

[4] = Drug uptake in C57BL/6 mouse urinary bladder at 5.3 MBq, iv by PET/CT imaging; type: ADME, organism-based; conditions: in vivo
How it was run: (§2)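 Single C57BL/6 mouse, 5.3 MBq 18F-tracer via tail vein, isoflurane 2−3% in oxygen/air, body kept at 37 °C. Small-animal PET/CT, two-bed static acquisition: anterior 8−22 min, posterior 23−38 min post-injection; images averaged 8−38 min.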

[5] = test system: Plasma; assay: Metabolic stability in human plasma at 60 Mbq up to 2 hrs by UPLC analysis; type: ADME, cell-free
How it was run: (§3)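 About 60 MBq formulated 18F-tracer (5% ethanol in PBS) added to ~0.5 mL plasma, split into six aliquots. Zero-time sample quenched immediately with methanol; others incubated at 37 °C with shaking and quenched with ice-cold methanol at 5, 30, 60, 90, 120 min. Proteins removed by centrifugation at 10000g, 10 min; supernatants analysed by UPLC.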

[6] = Drug excretion in C57BL/6 mouse urine at 650 MBq/mL after 15 to 60 mins by UPLC analysis; type: ADME, tissue-based; conditions: in the assay text read “after 60 mins” for “after 15 to 60 mins”, read-out: Drug excretion
How it was run: (§4)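 C57BL/6 mice given 150 μL of 650 MBq/mL (17.5 mCi/mL) 18F-labelled tracer each; killed by decapitation at 15, 30 and 60 min post-injection. Blood and urine collected, proteins precipitated with twice the volume of ice-cold acetonitrile, centrifuged; supernatants analysed by radio-UPLC for intact tracer versus metabolites.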

[7] = test system: Blood; assay: Drug metabolism in C57BL/6 mouse blood assessed as compound remaining at 650 MBq/mL after 15 to 60 mins by UPLC analysis; type: ADME, tissue-based; how it was run: as §4
[8] = test system: Bone; assay: Drug uptake in C57BL/6 mouse bone at 5.3 MBq, iv by PET/CT imaging; type: ADME, organism-based, Bone element; conditions: in vivo; how it was run: as §2
[9] = test system: Plasma; assay: Metabolic stability in rat plasma at 60 Mbq up to 2 hrs by UPLC analysis; type: ADME, cell-free; how it was run: as §3

Chain of Matrix metalloproteinase-9 (P14780 whole entry): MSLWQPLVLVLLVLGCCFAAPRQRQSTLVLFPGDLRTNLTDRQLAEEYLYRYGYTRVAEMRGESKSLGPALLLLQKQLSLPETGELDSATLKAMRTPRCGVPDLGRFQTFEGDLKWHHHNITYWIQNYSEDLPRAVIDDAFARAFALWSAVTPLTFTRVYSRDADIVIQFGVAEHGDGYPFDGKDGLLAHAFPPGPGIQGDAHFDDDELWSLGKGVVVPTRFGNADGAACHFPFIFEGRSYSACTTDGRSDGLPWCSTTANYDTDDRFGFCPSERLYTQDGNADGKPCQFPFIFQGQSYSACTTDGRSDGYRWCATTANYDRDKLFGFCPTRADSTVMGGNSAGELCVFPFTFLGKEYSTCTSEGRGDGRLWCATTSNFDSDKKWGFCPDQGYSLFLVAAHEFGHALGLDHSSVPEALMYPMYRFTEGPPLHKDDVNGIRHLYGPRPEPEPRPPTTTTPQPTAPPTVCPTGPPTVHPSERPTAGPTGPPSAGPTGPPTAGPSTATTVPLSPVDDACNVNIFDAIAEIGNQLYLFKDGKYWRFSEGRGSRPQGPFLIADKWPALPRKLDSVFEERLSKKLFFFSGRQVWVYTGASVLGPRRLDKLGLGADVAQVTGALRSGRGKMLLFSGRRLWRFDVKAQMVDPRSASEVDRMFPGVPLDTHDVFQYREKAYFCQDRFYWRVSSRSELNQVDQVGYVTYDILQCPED

Row | SMILES | IC50 [1] [nM] | IC50 [3] [nM] | further results
1 | O=C(Nc1ccc(S(=O)(=O)N[C@H](Cc2c[nH]c3ccccc23)C(=O)O)cc1)c1ccc(Br)cc1 | 1 | 0.9 | IC50 [2]: > 1000 nM
2 | COc1ccc(-c2ccc(S(=O)(=O)N[C@H](Cc3c[nH]c4ccccc34)C(=O)O)cc2)cc1 | 28 | 4.8 | –
3 | O=C(Nc1ccc(S(=O)(=O)N[C@H](Cc2c[nH]c3ccccc23)C(=O)O)cc1)c1ccc(OC(F)(F)F)cc1 | 21 | 4.8 | –
4 | O=C(Nc1ccc(S(=O)(=O)N[C@H](Cc2c[nH]c3ccccc23)C(=O)O)cc1)c1ccc(F)cc1 | 7 | 1.8 | IC50 [2]: > 1000 nM
5 | O=C(Nc1ccc(S(=O)(=O)N[C@H](Cc2c[nH]c3ccccc23)C(=O)O)cc1)c1ccc(I)cc1 | 1.1 | < 1 | –
6 | COc1ccc(C(=O)Nc2ccc(S(=O)(=O)N[C@H](Cc3c[nH]c4ccccc34)C(=O)O)cc2)cc1 | 11 | < 1 | –
7 | CC(C)Oc1ccc(C(=O)Nc2ccc(S(=O)(=O)N[C@H](Cc3c[nH]c4ccccc34)C(=O)O)cc2)cc1 | 97 | < 1 | –
8 | CC(C)COc1ccc(C(=O)Nc2ccc(S(=O)(=O)N[C@H](Cc3c[nH]c4ccccc34)C(=O)O)cc2)cc1 | 460 | < 1 | –
9 | O=C(Nc1ccc(S(=O)(=O)N[C@H](Cc2c[nH]c3ccccc23)C(=O)O)cc1)c1ccnc(F)c1 | 78 | 14 | –
10 | O=C(Nc1ccc(S(=O)(=O)N[C@H](Cc2c[nH]c3ccccc23)C(=O)O)cc1)c1ccc(F)nc1 | 17 | 7 | IC50 [2]: > 1000 nM
11 | O=C(Nc1ccc(S(=O)(=O)N[C@H](Cc2c[nH]c3ccccc23)C(=O)O)cc1)c1cccnc1F | > 1000 | 141 | –
12 | O=C(Nc1ccc(S(=O)(=O)N[C@H](Cc2c[nH]c3ccccc23)C(=O)O)cc1)c1cc(F)ccn1 | 38 | 5.2 | –
13 | O=C(O)[C@@H](Cc1c[nH]c2ccccc12)NS(=O)(=O)c1ccc(-c2ccc(Cl)cc2)cc1 | 230 | 5.8 | –
14 | COc1ccc(Oc2ccc(S(=O)(=O)N[C@H](Cc3c[nH]c4ccccc34)C(=O)O)cc2)cc1 | 100 | 3.6 | –
15 | O=C(Nc1ccc(S(=O)(=O)N[C@H](Cc2c[nH]c3ccccc23)C(=O)O)cc1)c1ccc([18F])cc1 | – | – | Drug uptake [4]: Active; Stability [5]: Stable; dose excreted [6]: 85%; Drug metabolism [7]: Not Active; Drug uptake [8]: Not Active; Stability [9]: Stable
